Data as given in ChEMBL document CHEMBL1157649, “Cytotoxic 2-benzylidene-6-(nitrobenzylidene)cyclohexanones which display substantially greater toxicity for neoplasms than non-malignant cells” (Bioorg Med Chem, 2010).
Calls of active or inactive are those of the source. The calls are words filed in the database; no cut-off is given here.

Key:
Mus musculus [1] = species: Mus musculus; experiment: Toxicity in mouse; assay type: organism-based; settings: in vivo
Procedure, shortened: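 Neurotoxicity was recorded as the number of affected mice per number treated at each dose. Testing was run under National Institute of Neurological Disorders and Stroke screening protocols.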

[2] = Cytotoxicity against human HGF cells after 24 hrs; assay type: cell-based
Procedure, shortened: (§1)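 Cells (HGF gingival fibroblasts, HPC pulp cells, HPLF periodontal ligament fibroblasts, HSC-2 and HSC-4 squamous carcinoma, HL-60 promyelocytic leukemia) were exposed to graded concentrations for 24 h, up to a maximum of 400 μM. CC50 is the concentration reducing viable cell number by 50%, taken from dose–response curves. Values are from duplicate determinations differing by less than 5%.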

[3] = Cytotoxicity against human HPC cells after 24 hrs; assay type: cell-based; procedure, shortened: as §1
[4] = Cytotoxicity against human HPLF cells after 24 hrs; assay type: cell-based; procedure, shortened: as §1
HSC-2 [5] = experiment: Cytotoxicity against human HSC2 cells after 24 hrs; assay type: functional; settings: HSC-2, 24 h; procedure, shortened: as §1
HSC-2 [6] = experiment: Selectivity index, ratio of CC50 for human normal cells to CC50 for human HSC2 cells; assay type: functional
Procedure, shortened: (§2)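 The index is the average CC50 toward the three normal cell types (HGF, HPC, HPLF) divided by the CC50 toward the indicated malignant line.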

HSC-4 [7] = experiment: Cytotoxicity against human HSC4 cells after 24 hrs; assay type: functional; settings: HSC-4, 24 h; procedure, shortened: as §1
HSC-4 [8] = experiment: Selectivity index, ratio of CC50 for human normal cells to CC50 for human HSC4 cells; assay type: functional; procedure, shortened: as §2
HL-60 [9] = experiment: Cytotoxicity against human HL60 cells after 24 hrs; assay type: functional; settings: HL-60, 24 h; procedure, shortened: as §1
HL-60 [10] = experiment: Selectivity index, ratio of CC50 for human normal cells to CC50 for human HL60 cells; assay type: functional; procedure, shortened: as §2
[11] = Partition coefficient, log P of the compound; assay type: physicochemical; settings: octanol/water
HL-60 [12] = experiment: Induction of internucleosomal DNA fragmentation in human HL60 cells after 6 hrs; assay type: functional, cell-based
Procedure, shortened: (§3)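 HL-60 and HSC-2 cells were incubated with compound for 6 h. Internucleosomal DNA fragmentation was then examined against a DNA molecular-weight marker.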

HSC-2 [13] = experiment: Induction of internucleosomal DNA fragmentation in human HSC2 cells after 6 hrs; assay type: functional, cell-based; procedure, shortened: as §3
HL-60 [14] = experiment: Induction of apoptosis in human HL60 cells assessed as caspase-3 activation; assay type: functional, cell-based
Procedure, shortened: (§4)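 HL-60 and HSC-2 cells were incubated with compound for 5 h, then caspase-3 activation was measured. The positive control was UV irradiation (6 J/m²/min for 1 min) followed by 3 h incubation. Bars show mean ± SD, n = 3.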

HSC-2 [15] = experiment: Induction of apoptosis in human HSC2 cells assessed as caspase-3 activation; assay type: functional, cell-based; procedure, shortened: as §4
Mus musculus [16] = experiment: Toxicity in mouse assessed as induction of mortality at 30 to 300 mg/kg, ip; assay type: organism-based; parameters: dose 30-300 mg/kg, route intraperitoneal; settings: in vivo
Mus musculus [17] = experiment: Neurotoxicity in mouse assessed at 30 to 300 mg/kg, ip after 0.5 hrs; assay type: toxicity, organism-based; parameters: dose 30-300 mg/kg, route intraperitoneal; settings: in vivo
Procedure, shortened: (§5)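 Mice received 30, 100 or 300 mg/kg intraperitoneally and were examined at 0.5 and 4 h for mortality and neurological deficit, following NINDS screening protocols. Results were recorded as the number of mice showing a deficit over the number treated per dose.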

Mus musculus [18] = experiment: Neurotoxicity in mouse assessed at 30 to 300 mg/kg, ip after 4 hrs; assay type: toxicity, organism-based; parameters: dose 30-300 mg/kg, route intraperitoneal; settings: in vivo; procedure, shortened: as §5

| Compound | CC50 (HSC-2 [5]) [µM] | Selectivity Index (HSC-2 [6]) | CC50 (HSC-4 [7]) [µM] | Selectivity Index (HSC-4 [8]) | CC50 (HL-60 [9]) [µM] | Selectivity Index (HL-60 [10]) | logP [11] | Activity (Mus musculus [16]) | further results |
| --- | --- | --- | --- | --- | --- | --- | --- | --- | --- |
| N[C@@H](Cc1ccc(N(CCCl)CCCl)cc1)C(=O)O | – | – | – | – | – | – | – | – | Activity (Mus musculus [1]): 4 mg/kg |
| O=C1/C(=C/c2ccc(Cl)cc2)CCC/C1=C\c1ccccc1[N+](=O)[O-] | 3.7 | >108 | 6.1 | >66 | 7.6 | >53 | 5.38 | Non-toxic | CC50 ([2]; hgf, 24 h): > 400 µM; CC50 ([3]; hpc, 24 h): 400 µM; CC50 ([4]; hplf, 24 h): > 400 µM; Activity (HL-60 [12]): Active; Activity (HSC-2 [13]): inactive; Activity (HL-60 [14]): Active; Activity (HSC-2 [15]): inactive |
| COc1ccc(/C=C2\CCC/C(=C\c3ccc([N+](=O)[O-])cc3)C2=O)cc1 | > 400 | 1 | > 400 | 1 | > 400 | 1 | 4.98 | Non-toxic | CC50 at 24 h ([2]; HGF cells): > 400 µM; CC50 at 24 h ([3]; HPC cells): > 400 µM; CC50 at 24 h ([4]; HPLF cells): > 400 µM; Activity (Mus musculus [17]): Non-toxic; Activity (Mus musculus [18]): Non-toxic |
